Measured values published in ChEMBL document CHEMBL1125672, “2-acetylpyridine thiosemicarbazones. 13. Derivatives with antifilarial activity” (1991).

Tests used:
Onchocerca volvulus [1] = assay: Mean motility score for treated Onchocerca volvulus excluding LLCMK2 feeder cells at a concentration of 3.1*10e-6 M at 96 h
Onchocerca gutturosa [2] = assay: Mean motility score for treated Onchocerca gutturosa involving LLCMK2 feeder cells at a concentration of 3.05*10e-9 M at 3.5 h; format: functional
How it was run: (§1)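 Single male O. gutturosa worms (obtained following abattoir slaughter) per well in Eagle's MEM with 10% heat-inactivated fetal calf serum, penicillin, streptomycin, amphotericin B and bicarbonate, over LLCMK2 feeder cells, 5% CO2 in air. Drug dissolved in DMSO; controls received matched DMSO ≤0.016%. Motility scored 0 (immotile) to 10 (maximum control activity) every 30 min to 4.5 h, then days 1, 2, 3, 4, 7.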

Onchocerca volvulus [3] = assay: Mean motility score for treated Onchocerca volvulus excluding LLCMK2 feeder cells at a concentration of 5*10e-5 M at 1.5 h
Onchocerca gutturosa [4] = assay: Mean motility score for treated Onchocerca gutturosa involving LLCMK2 feeder cells at a concentration of 5*10e-5 M at 2.5 h; format: functional
How it was run: as §1

Onchocerca volvulus [5] = assay: Mean motility score for treated Onchocerca volvulus excluding LLCMK2 feeder cells at a concentration of 5*10e-5 M at 96 h
Onchocerca gutturosa [6] = assay: Mean motility score for treated Onchocerca gutturosa involving LLCMK2 feeder cells at a concentration of 3.05*10e-9 M at 96 h; format: functional
How it was run: as §1

Onchocerca volvulus [7] = assay: Mean motility score for treated Onchocerca volvulus excluding LLCMK2 feeder cells at a concentration of 5*10e-5 M at 2 h
Onchocerca gutturosa [8] = assay: Mean motility score for treated Onchocerca gutturosa involving LLCMK2 feeder cells at a concentration of 5*10e-5 M at 4 h; format: functional
How it was run: as §1

Onchocerca volvulus [9] = assay: Mean motility score for treated Onchocerca volvulus excluding LLCMK2 feeder cells at a concentration of 3.1*10e-6 M at 0.5 h
Acanthocheilonema viteae = assay: anti-filarial Activity was measured against Acanthocheilonema viteae in jirds at 12.5 mg/kg/day(5 days) dose; format: functional
How it was run: (§2)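 Jirds with established B. pahangi or A. viteae infections were given drug once daily for 5 days by subcutaneous injection, at the maximum tolerated dose and, where supply allowed, graded lower doses. Tolerance was first checked in noninfected jirds with a single 200 mg/kg oral or subcutaneous dose, watching 72 h for excessive weight loss or death. Macrofilarial suppression was the read-out.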

Onchocerca gutturosa [10] = assay: Mean motility score for treated Onchocerca gutturosa involving LLCMK2 feeder cells at a concentration of 5*10e-5 M at 3 h; format: functional
How it was run: as §1

Onchocerca gutturosa [11] = assay: Mean motility score for treated Onchocerca gutturosa involving LLCMK2 feeder cells at a concentration of 5*10e-5 M at 3.5 h; format: functional
How it was run: as §1

Onchocerca volvulus [12] = assay: Mean motility score for treated Onchocerca volvulus excluding LLCMK2 feeder cells at a concentration of 3.1*10e-6 M at 1 h
Onchocerca volvulus [13] = assay: Mean motility score for treated Onchocerca volvulus excluding LLCMK2 feeder cells at a concentration of 3.1*10e-6 M at 48 h
Onchocerca gutturosa [14] = assay: Mean motility score for treated Onchocerca gutturosa involving LLCMK2 feeder cells at a concentration of 5*10e-5 M at 72 h; format: functional
How it was run: (§3)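 Single male O. gutturosa worms per well in Eagle's MEM with 10% heat-inactivated fetal calf serum, antibiotics and bicarbonate, over LLCMK2 feeder cells, 5% CO2 in air. Test chemical dissolved in DMSO and diluted into medium; control wells got matched DMSO not exceeding 0.016%. Motility scored 0 (immotile) to 10 (maximum control motility) every 30 min for 4.5 h, then at 1, 2, 3, 4 and 7 days.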

Onchocerca volvulus [15] = assay: Mean motility score for treated Onchocerca volvulus excluding LLCMK2 feeder cells at a concentration of 3.1*10e-6 M at 1.5 h
Onchocerca gutturosa [16] = assay: Mean motility score for treated Onchocerca gutturosa involving LLCMK2 feeder cells at a concentration of 3.05*10e-9 M at 24 h; format: functional
How it was run: as §1

Onchocerca gutturosa [17] = assay: Mean motility score for treated Onchocerca gutturosa involving LLCMK2 feeder cells at a concentration of 5*10e-5 M at 0.5 h; format: functional
How it was run: as §1

Onchocerca gutturosa [18] = assay: Mean motility score for treated Onchocerca gutturosa involving LLCMK2 feeder cells at a concentration of 5*10e-5 M at 96 h; format: functional
How it was run: as §3

Onchocerca volvulus [19] = assay: Mean motility score for treated Onchocerca volvulus excluding LLCMK2 feeder cells at a concentration of 5*10e-5 M at 1 h
Onchocerca gutturosa [20] = assay: Mean motility score for treated Onchocerca gutturosa involving LLCMK2 feeder cells at a concentration of 5*10e-5 M at 2 h; format: functional
How it was run: as §1

Onchocerca gutturosa [21] = assay: Mean motility score for treated Onchocerca gutturosa involving LLCMK2 feeder cells at a concentration of 5*10e-5 M at 4.5 h; format: functional
How it was run: as §1

Onchocerca volvulus [22] = assay: Mean motility score for treated Onchocerca volvulus excluding LLCMK2 feeder cells at a concentration of 5*10e-5 M at 0.5 h
Onchocerca gutturosa [23] = assay: Colorimetric quantification of male Onchocerca gutturosa viability, expressed as % inhibition of formazan formation at 5*10e-5 M conc. by using tetrazolium Dye MTT assay; format: functional
How it was run: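 Single intact male O. gutturosa, cultured with LLCMK2 feeder cells in MEM + 10% heat-inactivated FCS (5% CO2), drug added from DMSO (≤0.016% DMSO in controls). MTT read after 168 h: worm in 0.5 mg/mL MTT, 30 min at 36.5 °C, formazan solubilized in DMSO 1 h at room temperature, absorbance 490 nm vs DMSO blank.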

Onchocerca gutturosa [24] = assay: Mean motility score for treated Onchocerca gutturosa involving LLCMK2 feeder cells at a concentration of 3.05*10e-9 M at 72 h; format: functional
How it was run: as §1

Onchocerca gutturosa [25] = assay: Mean motility score for treated Onchocerca gutturosa involving LLCMK2 feeder cells at a concentration of 3.05*10e-9 M at 4.5 h; format: functional
How it was run: as §1

Onchocerca gutturosa [26] = assay: Mean motility score for treated Onchocerca gutturosa involving LLCMK2 feeder cells at a concentration of 5*10e-5 M at 24 h; format: functional
How it was run: as §1

Onchocerca gutturosa [27] = assay: Mean motility score for treated Onchocerca gutturosa involving LLCMK2 feeder cells at a concentration of 3.05*10e-9 M at 168 h; format: functional
How it was run: as §1

Brugia pahangi = assay: anti-filarial Activity was measured against Brugia pahangi in jirds at 12.5 mg/kg/day(5 days) dose; format: functional
How it was run: as §2

Onchocerca gutturosa [28] = assay: Mean motility score for treated Onchocerca gutturosa involving LLCMK2 feeder cells at a concentration of 5*10e-5 M at 1 h; format: functional
How it was run: as §1

Onchocerca volvulus [29] = assay: Mean motility score for treated Onchocerca volvulus excluding LLCMK2 feeder cells at a concentration of 5*10e-5 M at 48 h
Onchocerca gutturosa [30] = assay: Mean motility score for treated Onchocerca gutturosa involving LLCMK2 feeder cells at a concentration of 5*10e-5 M at 48 h; format: functional
How it was run: as §3

Row | SMILES | Motility (Onchocerca volvulus [1]) | Motility (Onchocerca gutturosa [2]) | Motility (Onchocerca volvulus [3]) | Motility (Onchocerca gutturosa [4]) | Motility (Onchocerca volvulus [5]) | Motility (Onchocerca gutturosa [6]) | Motility (Onchocerca volvulus [7]) | Motility (Onchocerca gutturosa [8]) | Motility (Onchocerca volvulus [9]) | Suppression (Acanthocheilonema viteae) [%] | Motility (Onchocerca gutturosa [10]) | Motility (Onchocerca gutturosa [11]) | Motility (Onchocerca volvulus [12]) | Motility (Onchocerca volvulus [13]) | Motility (Onchocerca gutturosa [14]) | Motility (Onchocerca volvulus [15]) | Motility (Onchocerca gutturosa [16]) | Motility (Onchocerca gutturosa [17]) | Motility (Onchocerca gutturosa [18]) | Motility (Onchocerca volvulus [19]) | also measured
1 | C/C(=N\NC(S)=Nc1ccccc1N)c1ccccn1 | 0.4 | 7.3 | 4.4 | 9.5 | 0.6 | 6.8 | 6 | 9.5 | 8 | 28 | 9.3 | 9.5 | 5 | 2 | 1.6 | 4.4 | 7.3 | 10 | 1.5 | 5 | Motility (Onchocerca gutturosa [20]): 8.5; Motility (Onchocerca gutturosa [21]): 9.5; Motility (Onchocerca volvulus [22]): 5; Inhibition (Onchocerca gutturosa [23]): 72.9%; Motility (Onchocerca gutturosa [24]): 7.5; Motility (Onchocerca gutturosa [25]): 7.5; Motility (Onchocerca gutturosa [26]): 9.5; Motility (Onchocerca gutturosa [27]): 4.5; Suppression (Brugia pahangi): 16%; Motility (Onchocerca gutturosa [28]): 10; Motility (Onchocerca volvulus [29]): 3.6; Motility (Onchocerca gutturosa [30]): 8.3
2 | C/C(=N\NC(=S)N1CCCCCC1)c1ccccn1 | 0 | 8.3 | 8 | 3.8 | 0.3 | 5.5 | 8 | 1.5 | 6.6 | -16 | 2.2 | 2.3 | 6.6 | 0.6 | 0 | 6.4 | 9.3 | 6 | 0 | 8.4 | Motility (Onchocerca gutturosa [20]): 4.8; Motility (Onchocerca gutturosa [21]): 1.8; Motility (Onchocerca volvulus [22]): 8; Inhibition (Onchocerca gutturosa [23]): 90.3%; Motility (Onchocerca gutturosa [24]): 6; Motility (Onchocerca gutturosa [25]): 9.5; Motility (Onchocerca gutturosa [26]): 0; Motility (Onchocerca gutturosa [27]): 3.5; Suppression (Brugia pahangi): 100%; Motility (Onchocerca gutturosa [28]): 4.8; Motility (Onchocerca volvulus [29]): 1; Motility (Onchocerca gutturosa [30]): 0
